Fewer inactive variants are shown than the library holds.
B1: tRNA (parent)
chain: GUUCCGUUGGCGUAAUGGUAACGCGUCUCCCUCCUAAGGAGAAGACUGCGGGUUCGAGUCCCGUACGGAACG

Variants of: B1
Assay: yeast fitness relative to wild type (ratio to wild type); higher = fitter; tRNA-Arg(CCU), competitive growth, 37 C, YPD
Method in brief: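 The tRNA-Arg(CCU) gene variants were made by chemical synthesis with a 3% per-site mutation rate at 69 sites and inserted at the native genomic locus of Saccharomyces cerevisiae. After pooling, the strains were competed in YPD at 37°C for 24 hours in six parallel replicates. Gene amplicons from the start population and each end population were read by 100-nucleotide paired-end sequencing, and Darwinian fitness relative to wild type was taken from genotype frequency changes. Genotypes needed ≥ 100 starting reads, and estimates < 0.5 were set to 0.5.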

Row | Variant | yeast fitness
1 | GUUCCGUUAGCGUAAUGGUAACACGUCUCCCUCCUAAGGAGAAGACUGCGGGUUCGAGUCCCGUACGGAACG [G9A G23A] | 0.825
2 | GUUCCGUUAGCGUAAUGGUAACGCAUCUCCCUCCGAAGGAGAAGACUGCGGGUUCGAGUCCCGUACGGAACG [G9A G25A U35G] | ≤ 0.5
3 | GUUCCGUUAGCAUAAUGGUAACGCGUGUCCCUCCUAAGGAGAAGACUGCGGGUUCGAGUCCCGUACGGAACG [G9A G12A C27G] | ≤ 0.5
4 | GUUCCGUUAACGUAAUGGUAACGCGUCUCCGUCCUAAGGAGAAGACUGCGGGUUCGAGUCCCGUACGGAACG [G9A G10A C31G] | ≤ 0.5
5 | GUUCCGUUAGCCUAAUAGUAAGGCGUCUCUCUCGUAAGGAGAAGACUGCGGGUUCGAGGCCCGUACGGAACG [G9A G12C G17A C22G C30U C34G U59G] | ≤ 0.5
6 | GUUCCGUUACUGUAAGGGUAACGCGUCUCCCUCCUAAGGAAAAGACUGCGGGUUCGAGUCCCGUACGGAACG [G9A G10C C11U U16G G41A] | 0.597
7 | GUUCCGUUAGCGUAAUGGUAACACGUAUCCCUCCUAAGGAGAAGACUGCGGGUUCGAGUCCCGUACGGAACG [G9A G23A C27A] | ≤ 0.5
8 | GUUCCGUUAACGUAAUGGUAACGCGUCUCCGUCCUAAGGAGAAGACUGCGGAUUCGAGUUCCGUACGGAACG [G9A G10A C31G G52A C60U] | ≤ 0.5
9 | GUUCCGUUAGCAUAAUGGUAAGGCGUCUCCCUCCUAAGGAGAGGAGUGCGGGUUCGAGUCCCGUAUGGAACG [G9A G12A C22G A43G C46G C66U] | ≤ 0.5
10 | GUUCCGUUAGCUUUAUGGUAACGCGUCUCCCUCCUAAGGAGAAGACUGCGGGUUCGAGUCCCGUACGGAACG [G9A G12U A14U] | ≤ 0.5
11 | GUUCCGUUAGCGUAAUGAUAACGCCUCUCUCUCCUAAGGAGAAGACUGCGGGUUCGAGUCCCGUACGGAACG [G9A G18A G25C C30U] | ≤ 0.5
12 | GUUCCGUUAGCGUAAUGGUAACGCGUCUCCCUCCUAAGGAGAAGACUGCGGGUUCGAGUCCAGUACGGAACG [G9A C62A] | 0.842
13 | GUUCCGUUACUGUAAGGGUAACGCGUCUCCCUCCUAAGGAAAAGACUGCGGGUUCGAGUCCCGUACGGAGCG [G9A G10C C11U U16G G41A A70G] | ≤ 0.5
14 | GUUCCGUUAGCGUAAUCGUAACGCGUCUCCCUCCUAAGGAGAAGACUGCGGAUUAGAGUCCCGUACGGAACG [G9A G17C G52A C55A] | ≤ 0.5
15 | GUUCCGUUAGCCUAAUGGUAAUGCGUCUCCCUCCUAAGGAGAAGACUGCGGGUUCGAGUCCCGUACGGAACG [G9A G12C C22U] | 0.591
16 | GUUCCGUUAACGUAAUGGUAACGCGUCUCCCUCCUAAGGAGAAGAGUGCGGGUUCGAGUCCCGUACGGAACG [G9A G10A C46G] | ≤ 0.5
17 | GUUCCGUUAGCGUAAUGGUAACGCCUCUCCCUCCUAAGGAGAAGACUGCGGGUUCGAGUGCCGUACGGAACG [G9A G25C C60G] | ≤ 0.5
18 | GUUCCGUUAGCGUAAUGGUAACUCGUCUCCCUCCUAAGGAGCAGACUGCGGGUUCGAGUCCCGUACGGAACG [G9A G23U A42C] | ≤ 0.5
19 | GUUCCGUUAGCGUAAUGGUAACGCGUCUCCCUCCUAAGGAGAAGACUGCGGGUUCGAGUCCCGUAUGGAACG [G9A C66U] | 0.898

Row | Variant | yeast fitness
20 | GUUCCGUUAACGUAAUGGUAACGCGUCUCCCUCCUAAGGAGAAGACUGCGGGUUCGAGUCCCGUACGGAACG [G9A G10A] | 0.577
21 | GUUCCGUUAACGUAAUGGUAACGCGUCUCCGUCCUAAGGAGAAGACUGCGGGUUCGAGUCCCGUUCGGAACG [G9A G10A C31G A65U] | ≤ 0.5
22 | GUUCCGUUACCGUAAUGGAAACGCGUCUCCCUCCUAAGGAGAAGACUGCGGGUUCGAGUCCCGUACGGAACG [G9A G10C U19A] | ≤ 0.5
23 | GUUCCGUUAGCGUAAUGAUAACGCGUUUCCCUCCUAAGGAGUAGACUGCGGGUUCGAGUCCCGUACGGAACG [G9A G18A C27U A42U] | 0.652
24 | GUUCCGUUAGCGUAAUGGUAACGCAUCUCCCUCCUAAGGAGAAGACUGCGGGUUCGAGUCCCGUACGGAACG [G9A G25A] | 0.978
25 | GUUCCGUUAGCAUAAUGGUAACGCGUCUCGCCCCUAAGGAGAAGACUGCAGGUUCGAGUCCCGUACGGAACG [G9A G12A C30G U32C G50A] | 0.554
26 | GUUCCGUUAACGUAAUGGUAGCGCGUCUCCCUCCUAAGGAGAAGACUGCGGGUUCGGGUCCCGUAUGGAACG [G9A G10A A21G A57G C66U] | ≤ 0.5
27 | GUUCCGUUAGCGUAAUGGUAACGCGUCUCCCUCCUAAAGAGAAGACUGCGGGUUCGAGUCCCGUACGGAACG [G9A G38A] | 0.976
28 | GUUCCGUUAGCCUCAUGGUAACACGUCUCCCUCCUAAGGAGAAGACUGCCGGUUCGAGUCCCGUACGGAACG [G9A G12C A14C G23A G50C] | 0.56
29 | GUUCCGUUAGCCUAAUAGUAAGGCGUCUCUCUCGUAAGGAGAAGACUGCGGGUUCGAGUCCCGUACGGAACG [G9A G12C G17A C22G C30U C34G] | ≤ 0.5
30 | GUUCCGUUAGCGUAAUGGUAACGCAUCUCCCUCCUAAGGAGAAGACUGUGGGUUCGAGUCCCGUACGGAACG [G9A G25A C49U] | 0.773
31 | GUUCCGUUAGCGUAAUCGUUACGCGUCUCCCUCCUAAGGAGAAGACUGCGGGUACGAGUCUCGUACGGAACG [G9A G17C A20U U54A C61U] | ≤ 0.5
32 | GUUCCGUUAGCGUAAUGGUAACACGUCUUCCUCCUAAGGAGAGGACUGCGGGUUCGAGUCCCGUACGUAACG [G9A G23A C29U A43G G68U] | ≤ 0.5
33 | GUUCCGUUAGCGUAAUCGUAACGCGUCUGCCUCCUAAGGAGAAGACUGGGGGUUCGAGUCCCGUACGGAACG [G9A G17C C29G C49G] | ≤ 0.5
34 | GUUCCGUUAGCCAAAUGGUAACGCAUCUCGCUCCUAAGGAGAAGACUGCGGGUUCGAGUCCCGUACGGAACG [G9A G12C U13A G25A C30G] | ≤ 0.5
35 | GUUCCGUUAGCGUAAUGCUAACGCGUCUCCCUCCUAAGCAGAAGACUGCGGGUUCGAGUCCCGUACGGUACG [G9A G18C G39C A69U] | ≤ 0.5
36 | GUUCCGUUAGCGUAAUUGUAACGCGUCUCCCUCCAAAGGAGAAGACUGCGGAUUCGAGCCCCGUAAAGAACG [G9A G17U U35A G52A U59C C66A G67A] | ≤ 0.5
37 | GUUCCGUUAGCGUAAUGGUAACACGUAUCCCUCCUAAGGAGAAGACUGCGGGUUCGAGUCCCGUACCGAACG [G9A G23A C27A G67C] | ≤ 0.5

From the RNAGym collection of RNA variant scans (doi:10.1126/science.aae0568)
